Results reported in ChEMBL document CHEMBL1649322, “Oral treatment options for ambulatory patients with urinary tract infections caused by extended-spectrum-beta-lactamase-producing Escherichia coli” (2010).
In brackets after ≈: the same amount, converted by molar mass.

How the values were obtained:
Escherichia coli [1] = test: Antimicrobial activity against xtended-spectrum-beta-lactamase-producing Escherichia coli obtained from urinary tract infection patient by Etest; type: functional; settings: Urine
Summary of the method: (§1)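 ESBL-producing E. coli isolates from urinary tract infections; ESBL expression confirmed by double-disk synergy test per 2007 CLSI guidelines. Verified isolates (n = 100) tested by Etest, alongside agar diffusion, for pivmecillinam, fosfomycin and ertapenem. Read-outs were MIC and susceptibility category (susceptible, reduced/intermediate, resistant), given as percent of isolates; mean MIC calculated for susceptible isolates.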

Escherichia coli [2] = test: Antimicrobial activity against xtended-spectrum-beta-lactamase-producing Escherichia coli obtained from urinary tract infection patient assessed as percent susceptible isolates by Etest; type: functional, Urine; summary of the method: as §1

| Molecule | MIC (Escherichia coli [1]) | Activity (Escherichia coli [2]) | Activity (Escherichia coli [2]; Urine) |
| --- | --- | --- | --- |
| O=C1CN(/N=C/c2ccc([N+](=O)[O-])o2)C(=O)N1 [NITROFURANTOIN] | 17 µg/mL (≈ 71.5 µM) | 94% | – |
| CC(C)(C)C(=O)OCOC(=O)[C@@H]1N2C(=O)[C@@H](/N=C/N3CCCCCC3)[C@H]2SC1(C)C [AMDINOCILLIN PIVOXIL] | 1.17 µg/mL (≈ 2.66 µM) | 85% | – |
| C[C@@H](O)[C@H]1C(=O)N2C(C(=O)O)=C(S[C@@H]3CN[C@H](C(=O)Nc4cccc(C(=O)O)c4)C3)[C@H](C)[C@H]12 [ERTAPENEM] | 0.07 µg/mL (≈ 0.147 µM) | 100% | – |
| O=C(O)c1cn(C2CC2)c2cc(N3CCNCC3)c(F)cc2c1=O [CIPROFLOXACIN] | – | 22% | – |
| C[C@@H]1O[C@@H]1P(=O)(O)O [FOSFOMYCIN] | 1.38 µg/mL (≈ 10 µM) | 97% | – |
| GENTAMICIN | – | – | 78% |
